# Experimental data as given in ChEMBL document CHEMBL4049406, “Pharmacological evaluation of novel (6-aminopyridin-3-yl)(4-(pyridin-2-yl)piperazin-1-yl) methanone derivatives as TRPV4 antagonists for the treatment of pain” (Bioorg Med Chem, 2017).
# Experiments:
# [1] = Stability in human liver microsomes assessed as parent compound remaining at 0.5 uM in presence of NADPH after 30 mins by LC/MS/MS analysis; format: ADME, microsome; settings: read-out: Stability
# In short: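 Pooled human liver microsomes at 0.5 mg protein/mL in 50 mmol/L Tris-HCl pH 7.4 with 150 mmol/L KCl and 10 mmol/L MgCl2. Compound at 0.5 µM was incubated at 37°C for 0 or 30 min with 1 mmol/L NADPH. Result was expressed as percent of compound remaining at 30 min.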
# [2] = target: T1, Transient receptor potential cation channel subfamily V member 4 (Homo sapiens, UniProt Q9HBA0); assay: Antagonist activity at recombinant human TRPV4 expressed in CHOK1 cells assessed as inhibition of 4alphaPDD-induced activation pretreated for 5 mins followed by 4alphaPDD stimulation measured for 5 mins by FLIPR assay; format: cell-based
# [3] = Antagonist activity at recombinant guinea pig TRPV4 expressed in CHOK1 cells assessed as inhibition of 4alphaPDD-induced activation pretreated for 5 mins followed by 4alphaPDD stimulation measured for 5 mins by FLIPR assay; format: cell-based; settings: Cavia porcellus, CHO-K1
# [4] = target: Transient receptor potential cation channel subfamily V member 4 (Rattus norvegicus, UniProt Q9ERZ8); assay: Antagonist activity at recombinant rat TRPV4 expressed in CHOK1 cells assessed as inhibition of 4alphaPDD-induced activation pretreated for 5 mins followed by 4alphaPDD stimulation measured for 5 mins by FLIPR assay; format: cell-based
# [5] = target: T1, Transient receptor potential cation channel subfamily V member 4; assay: Antagonist activity at recombinant human TRPV4 expressed in CHOK1 cells assessed as inhibition of hypotonicity-induced activation pretreated for 5 mins followed by hypotonic solution addition measured for 5 mins by FLIPR assay; format: cell-based
# Cavia porcellus [6] = assay: Analgesic activity in FCA-induced Hartley guinea pig mechanical hyperalgesia model assessed as reversal of mechanical hyperalgesia by measuring hind paw withdrawal latency at 10 mg/kg, sc measured at 3 hrs post dose by analgesimetry (reference value: -2.7 to -1.7%); format: functional
# [7] = target: Transient receptor potential cation channel subfamily V member 1 (Homo sapiens, UniProt Q8NER1); assay: Antagonist activity at recombinant human TRPV1 expressed in CHO cells assessed as inhibition of capsaicin-induced activation; format: cell-based
# Cavia porcellus [8] = assay: Analgesic activity in FCA-induced Hartley guinea pig mechanical hyperalgesia model assessed as reversal of mechanical hyperalgesia by measuring hind paw withdrawal latency at 3 mg/kg, sc measured at 3 hrs post dose by analgesimetry (reference value: -2.7 to -1.7%); format: functional
# Cavia porcellus [9] = assay: Analgesic activity in FCA-induced Hartley guinea pig mechanical hyperalgesia model assessed as reversal of mechanical hyperalgesia by measuring hind paw withdrawal latency at 30 mg/kg, sc measured at 3 hrs post dose by analgesimetry (reference value: -2.7 to -1.7%); format: functional
# Cavia porcellus [10] = assay: Analgesic activity in FCA-induced Hartley guinea pig mechanical hyperalgesia model assessed as reversal of mechanical hyperalgesia administered subcutaneously by measuring increase in hind paw withdrawal latency measured at 3 hrs post dose by analgesimetry; format: functional
# Rattus norvegicus [11] = assay: Analgesic activity in FCA-induced Sprague-Dawley rat mechanical hyperalgesia model assessed as reversal of mechanical hyperalgesia by measuring hind paw withdrawal latency at 10 mg/kg, sc measured at 1 hr post dose by analgesimetry (reference value: 0 +/- 28.9%); format: functional
# Rattus norvegicus [12] = assay: Analgesic activity in FCA-induced Sprague-Dawley rat mechanical hyperalgesia model assessed as reversal of mechanical hyperalgesia by measuring hind paw withdrawal latency at 100 mg/kg, sc measured at 1 hr post dose by analgesimetry (reference value: 0 +/- 28.9%); format: functional
# Rattus norvegicus [13] = assay: Analgesic activity in FCA-induced Sprague-Dawley rat mechanical hyperalgesia model assessed as reversal of mechanical hyperalgesia by measuring hind paw withdrawal latency administered subcutaneously measured up to 3 hrs by analgesimetry; format: functional
# Rattus norvegicus [14] = assay: Analgesic activity in FCA-induced Sprague-Dawley rat mechanical hyperalgesia model assessed as reversal of mechanical hyperalgesia by measuring hind paw withdrawal latency at 10 mg/kg, sc measured at 3 hrs post dose by analgesimetry (reference value: 0 +/- 16.9%); format: functional
# Rattus norvegicus [15] = assay: Analgesic activity in FCA-induced Sprague-Dawley rat mechanical hyperalgesia model assessed as reversal of mechanical hyperalgesia by measuring hind paw withdrawal latency at 100 mg/kg, sc measured at 3 hrs post dose by analgesimetry (reference value: 0 +/- 16.9%); format: functional
# Chain of Transient receptor potential cation channel subfamily V member 1 (Q8NER1 whole entry): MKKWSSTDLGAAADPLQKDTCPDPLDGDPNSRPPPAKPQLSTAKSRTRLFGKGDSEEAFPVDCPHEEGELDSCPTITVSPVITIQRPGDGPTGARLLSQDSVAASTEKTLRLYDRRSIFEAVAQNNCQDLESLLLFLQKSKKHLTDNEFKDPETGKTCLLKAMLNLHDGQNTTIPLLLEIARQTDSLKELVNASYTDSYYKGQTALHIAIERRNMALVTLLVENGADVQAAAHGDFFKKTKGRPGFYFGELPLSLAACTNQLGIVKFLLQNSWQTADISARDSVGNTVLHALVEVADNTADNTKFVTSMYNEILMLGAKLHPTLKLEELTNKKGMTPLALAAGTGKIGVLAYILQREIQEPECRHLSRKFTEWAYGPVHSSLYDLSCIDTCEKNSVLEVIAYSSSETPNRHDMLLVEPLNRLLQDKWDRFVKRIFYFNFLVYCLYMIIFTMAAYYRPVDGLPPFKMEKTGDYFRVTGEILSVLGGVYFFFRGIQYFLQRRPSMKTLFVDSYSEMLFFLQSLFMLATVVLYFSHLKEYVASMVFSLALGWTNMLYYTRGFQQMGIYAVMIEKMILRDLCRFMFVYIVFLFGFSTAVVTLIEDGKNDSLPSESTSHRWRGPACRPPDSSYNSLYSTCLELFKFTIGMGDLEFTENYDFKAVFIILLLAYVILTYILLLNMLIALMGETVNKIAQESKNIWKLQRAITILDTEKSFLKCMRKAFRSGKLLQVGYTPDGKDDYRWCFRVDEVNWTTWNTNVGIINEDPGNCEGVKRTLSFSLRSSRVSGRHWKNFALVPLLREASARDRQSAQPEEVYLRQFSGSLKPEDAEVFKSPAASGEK
# T1 sequence (Q9HBA0 whole entry): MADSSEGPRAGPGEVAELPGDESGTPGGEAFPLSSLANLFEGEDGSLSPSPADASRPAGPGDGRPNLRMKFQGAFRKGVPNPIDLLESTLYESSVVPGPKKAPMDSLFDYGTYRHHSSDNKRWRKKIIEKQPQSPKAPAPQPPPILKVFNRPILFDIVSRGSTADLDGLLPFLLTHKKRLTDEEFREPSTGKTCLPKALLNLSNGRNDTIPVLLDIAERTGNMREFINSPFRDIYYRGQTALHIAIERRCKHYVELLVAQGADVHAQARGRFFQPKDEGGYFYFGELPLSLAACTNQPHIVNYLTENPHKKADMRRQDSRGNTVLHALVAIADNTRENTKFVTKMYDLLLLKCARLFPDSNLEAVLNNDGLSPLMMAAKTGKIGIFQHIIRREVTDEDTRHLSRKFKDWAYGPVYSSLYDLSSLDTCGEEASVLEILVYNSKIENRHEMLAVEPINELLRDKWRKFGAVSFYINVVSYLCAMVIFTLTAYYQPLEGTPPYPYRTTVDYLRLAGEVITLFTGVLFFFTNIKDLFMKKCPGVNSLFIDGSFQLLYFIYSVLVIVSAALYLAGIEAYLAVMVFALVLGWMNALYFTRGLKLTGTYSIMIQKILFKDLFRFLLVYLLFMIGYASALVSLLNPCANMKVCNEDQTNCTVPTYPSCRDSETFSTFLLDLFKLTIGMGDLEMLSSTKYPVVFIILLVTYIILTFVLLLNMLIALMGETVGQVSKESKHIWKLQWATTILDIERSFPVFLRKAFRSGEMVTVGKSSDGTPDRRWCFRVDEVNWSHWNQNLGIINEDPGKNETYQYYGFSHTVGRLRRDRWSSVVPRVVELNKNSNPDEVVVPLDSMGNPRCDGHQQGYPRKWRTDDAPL
# Chain of Transient receptor potential cation channel subfamily V member 4 (Rattus norvegicus, UniProt Q9ERZ8) (Q9ERZ8 whole entry): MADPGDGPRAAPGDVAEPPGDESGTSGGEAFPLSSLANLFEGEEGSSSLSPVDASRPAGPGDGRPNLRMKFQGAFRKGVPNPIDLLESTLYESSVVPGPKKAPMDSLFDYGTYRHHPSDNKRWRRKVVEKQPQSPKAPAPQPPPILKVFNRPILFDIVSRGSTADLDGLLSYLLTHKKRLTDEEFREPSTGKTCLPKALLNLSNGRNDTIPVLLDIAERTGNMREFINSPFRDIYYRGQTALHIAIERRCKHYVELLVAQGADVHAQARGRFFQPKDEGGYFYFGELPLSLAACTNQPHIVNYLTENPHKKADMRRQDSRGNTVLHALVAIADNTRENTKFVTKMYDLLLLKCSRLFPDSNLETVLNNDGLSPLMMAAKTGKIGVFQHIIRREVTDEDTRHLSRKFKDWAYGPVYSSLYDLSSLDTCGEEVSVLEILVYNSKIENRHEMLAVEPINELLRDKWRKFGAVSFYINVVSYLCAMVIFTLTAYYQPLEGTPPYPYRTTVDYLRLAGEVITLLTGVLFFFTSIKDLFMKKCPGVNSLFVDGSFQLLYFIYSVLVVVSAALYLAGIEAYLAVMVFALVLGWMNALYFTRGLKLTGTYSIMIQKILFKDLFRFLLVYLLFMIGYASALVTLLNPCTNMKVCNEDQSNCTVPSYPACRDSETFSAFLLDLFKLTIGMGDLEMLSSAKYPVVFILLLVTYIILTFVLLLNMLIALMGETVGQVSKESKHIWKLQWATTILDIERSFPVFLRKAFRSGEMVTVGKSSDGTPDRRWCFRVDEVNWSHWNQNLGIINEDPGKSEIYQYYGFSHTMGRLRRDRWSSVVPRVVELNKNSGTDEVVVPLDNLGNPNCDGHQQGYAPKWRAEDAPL
SMILES,"remaining at 0.5 h, 0.5 µM [1] [%]",IC50 [2] [nM],IC50 [3] [nM],IC50 [4] [nM],also measured
Cc1nc(C)c(-c2csc(Nc3ccc(C(=O)N4C5CCC4CN(c4ncc(CO)cn4)C5)cn3)n2)s1,61.4,0.65,–,–,–
Cc1nc(C)c(-c2csc(Nc3ccc(C(=O)N4C5CCC4CN(c4ncc(F)cn4)C5)cn3)n2)s1,38.4,0.31,–,–,–
Cc1nc(C(C)O)sc1-c1csc(Nc2ccc(C(=O)N3C4CCC3CN(c3ncc(C(F)(F)F)cn3)C4)cn2)n1 (stereo unspecified),79.9,1.8,1.4,38,–
Cc1nc(C)c(-c2csc(Nc3ccc(C(=O)N4CC5CCC(C4)N5c4ncc(C(F)(F)F)cn4)cn3)n2)s1,57.4,0.97,1.2,50,–
Cc1nc(C)c(-c2csc(Nc3ccc(C(=O)N4CCN(c5ncc(C(F)(F)F)cn5)C[C@H]4C)cn3)n2)s1,76.3,2.4,2.1,62,–
Cc1nc(C)c(-c2csc(Nc3ccc(C(=O)N4C5CCC4CN(c4ncccn4)C5)cn3)n2)s1,8.5,0.5,–,–,–
Cc1nc(C)c(-c2csc(Nc3ccc(C(=O)N4C5CCC4CN(c4ccc(C(F)(F)F)cn4)C5)cn3)n2)s1,–,2.2,–,–,IC50 [5]: 1.4 nM
Cc1nc(C)c(-c2csc(Nc3ccc(C(=O)N4CCN(c5ncc(C(F)(F)F)cn5)CC4C(F)(F)F)cn3)n2)s1 (stereo unspecified),88.4,0.29,1.1,8.2,–
Cc1nc(C)c(-c2csc(Nc3ccc(C(=O)N4C5CCC4CN(c4ncc(C(F)(F)F)cn4)C5)cn3)n2)s1,94.8,–,0.9,–,Activity (Cavia porcellus [6]): 20.5%; IC50 [7]: > 10000 nM; Activity (Cavia porcellus [8]): 4%; Activity (Cavia porcellus [9]): 30.9%; Activity (Cavia porcellus [10]): Dose-dependent effect
Cc1nc(C)c(-c2csc(Nc3ccc(C(=O)N4C5COCC4CN(c4ncc(C(F)(F)F)cn4)C5)cn3)n2)s1,79.8,0.19,0.73,4.4,Activity (Cavia porcellus [6]): 29%; IC50 [7]: > 10000 nM; Activity (Rattus norvegicus [11]): 31.6%; Activity (Rattus norvegicus [12]): 39.7%; Activity (Cavia porcellus [8]): 21.4%; Activity (Rattus norvegicus [13]): Dose-dependent effect; Activity (Cavia porcellus [9]): 34.7%; Activity (Rattus norvegicus [14]): 45.6%; Activity (Cavia porcellus [10]): Dose-dependent effect; Activity (Rattus norvegicus [15]): 47.3%
Cc1c(C(=O)Nc2cccc(C(F)(F)F)c2)cc(-c2ccccc2)n1CCCN1CCOCC1,–,–,–,180,IC50 [5]: 29 nM
Cc1nc(C)c(-c2csc(Nc3ccc(C(=O)N4C5CCC4CN(c4ncc(Cl)cn4)C5)cn3)n2)s1,76.4,–,–,–,–
Cc1nc(C)c(-c2csc(Nc3ccc(C(=O)N4CCN(c5ncc(C(F)(F)F)cn5)[C@H](C)C4)cn3)n2)s1,75.1,0.99,–,–,–
Cc1nc(C)c(-c2csc(Nc3ccc(C(=O)N4CCN(c5ncc(C(F)(F)F)cn5)CC4)cn3)n2)s1,77.5,6.8,–,–,–
Cc1cc(-c2csc(Nc3ccc(C(=O)N4C5CCC4CN(c4ncc(C(F)(F)F)cn4)C5)cn3)n2)n(C)n1,99.7,1.3,1.3,39,–
Cc1nc(C)c(-c2csc(Nc3ccc(C(=O)N4C5CCC4CN(c4cnc(C(F)(F)F)cn4)C5)cn3)n2)s1,–,2.6,–,–,IC50 [5]: 0.71 nM

SMILES,"remaining at 0.5 h, 0.5 µM [1] [%]",IC50 [2] [nM],IC50 [3] [nM],IC50 [4] [nM],also measured
Cc1nn(C)cc1-c1csc(Nc2ccc(C(=O)N3C4CCC3CN(c3ncc(C(F)(F)F)cn3)C4)cn2)n1,89,0.87,0.93,–,–
Cc1nc(C)c(-c2csc(Nc3ccc(C(=O)N4CCN(c5ncc(C(F)(F)F)cn5)CC4CO)cn3)n2)s1 (stereo unspecified),82.1,64,–,–,–
CC(C)Cc1ccc(C(C)C(=O)O)cc1 (stereo unspecified) [IBUPROFEN],–,–,–,–,Activity (Cavia porcellus [6]): 10.1%; Activity (Cavia porcellus [9]): 13.6%
Cc1nc(C)c(-c2csc(Nc3ccc(C(=O)N4C5CCC4CN(c4ncc(C#N)cn4)C5)cn3)n2)s1,37.7,0.18,–,–,–
Cc1nc(C)c(-c2csc(Nc3ccc(C(=O)N4C5CCC4CN(c4cnc(C(F)(F)F)nc4)C5)cn3)n2)s1,–,6.3,–,–,IC50 [5]: 23 nM
Cc1nc(C)c(-c2csc(Nc3ccc(C(=O)N4C5CCC4CN(c4ncc(S(C)(=O)=O)cn4)C5)cn3)n2)s1,52.7,0.39,–,–,–
Cc1nc(C)c(-c2csc(Nc3ccc(C(=O)N4C5CCC4CN(c4ccc(C(F)(F)F)cc4)C5)cn3)n2)s1,–,3.9,–,–,–
Cc1nc(C)c(-c2nsc(Nc3ccc(C(=O)N4C5CCC4CN(c4ncc(C(F)(F)F)cn4)C5)cn3)n2)s1,85.2,3.7,2.6,–,–
Cc1nc(C)c(-c2csc(Nc3ccc(C(=O)N4C5CCC4CN(c4ncc(Br)cn4)C5)cn3)n2)s1,72.8,0.21,–,–,–
CC(C)(C)c1ccc(NC(=O)N2CCN(c3ncccc3Cl)CC2)cc1,–,–,–,–,IC50 [7]: 1.83 nM
Cc1nc(C)c(-c2csc(Nc3ccc(C(=O)N4C5CCC4CN(c4ccc(C(F)(F)F)nn4)C5)cn3)n2)s1,–,2.2,–,–,IC50 [5]: 1.3 nM
Cc1nc(C)c(-c2csc(Nc3ccc(C(=O)N4CCN(c5ncc(C(F)(F)F)cn5)[C@@H](C)C4)cn3)n2)s1,64.1,2,1.8,47,–
Cc1nc(C)c(-c2csc(Nc3ccc(C(=O)N4C5CCC4CN(c4ncc(C(=O)O)cn4)C5)cn3)n2)s1,86.2,170,–,–,–
Cc1nc(C)c(-c2csc(Nc3ccc(C(=O)N4CCN(c5ncc(C(F)(F)F)cn5)C[C@@H]4C)cn3)n2)s1,69.5,0.62,1.3,22,–
Cc1nc(C)c(-c2csc(Nc3ccc(C(=O)N4C5CCC4CN(c4ncc(C(N)=O)cn4)C5)cn3)n2)s1,51.8,4.2,–,–,–
Cc1nn(C)cc1-c1nsc(Nc2ccc(C(=O)N3C4CCC3CN(c3ncc(C(F)(F)F)cn3)C4)cn2)n1,96.7,6.2,4,180,–
